The text below walks through data of ChEMBL document CHEMBL4431315, “Jatrophane Diterpenoids as Modulators of P-Glycoprotein-Dependent Multidrug Resistance (MDR): Advances of Structure-Activity Relationships and Discovery of Promising MDR Reversal Agents” (J Med Chem, 2016).

Structures are written as SMILES. pIC50: −log10 of the molar value. The source made the active and inactive calls. No cut-off for these calls is given here. Where only a bound is given, the exact number is not on record here.

One may read the pIC50 as the negative decadic logarithm of the IC50, by convention in mol/L. A word on the half-life: it is how long it takes for the measured level to halve. Low values mean fast loss, high ones slow loss. In general, TGI refers to the reduction of tumour growth relative to the control group.

The nature of series [1]: Metabolic stability in Sprague-Dawley rat liver microsomes assessed as rate constant at 100 uM by HPLC-UV analysis. It counts as ADME, Microsome. Put shortly:
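Rat liver microsomes at 1 mg protein/mL final, compound at 100 μM final (from a 10 mM CH3CN stock), in 100 mM PBS with 3.0 mM MgCl2 and 1.0 mM NADPH, pH 7.4, 37 °C. Sampled at 0 to 180 min and stopped with ice-cold CH3CN. Control run without NADPH. Centrifuged supernatants analysed by HPLC-UV; three independent experiments in triplicate.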
For orientation: Microsomes from liver hold many membrane-bound enzymes, among them those of drug oxidation.

The target in series [2] is T1, ATP-dependent translocase ABCB1 (Homo sapiens, UniProt P08183). The series is described as follows: Inhibition of P-gp mediated efflux in adriamycin-resistant human HepG2 cells assessed as intracellular rhodamine-123 accumulation at 10 uM incubated in dark condition for 90 mins by flow cytometry relative to control. It counts as cell-based. Put shortly:
(§1)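 HepG2/ADR cells seeded at 5 × 10^5/well and given compound plus 10 μM Rho123 in the dark at 37 °C for 90 min. Cells washed twice in ice-cold PBS, resuspended in PBS, read by flow cytometry in FL1 (Em 525 nm). Fold of control = (treated fluorescence − background)/(Rho123-only fluorescence − background).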

A further series concerns NCI/ADR-RES. The series is described as follows: Intrinsic cytotoxicity against human MCF7/ADR cells assessed as inhibition of cell proliferation after 48 hrs by MTT assay. Type of series: cell-based. Put shortly:
(§2)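 Seeded at 5 × 10^3 cells/well with graded compound levels, DMSO as negative control, 48 h. MTT added for 4 h, formazan dissolved in DMSO, OD read at 570 nm (reference 630 nm). IC50 by nonlinear regression; triplicate samples.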
For orientation: Tetrazolium assays rely on reduction of a dye to a coloured formazan, in cell work by metabolically active cells.

Series [3] in a line: Half life in Sprague-Dawley rat liver microsomes at 100 uM by HPLC-UV analysis. It counts as ADME, Microsome.
Series [4] concerns the target T1, ATP-dependent translocase ABCB1. The series can be described thus: Inhibition of P-gp mediated efflux in adriamycin-resistant human HepG2 cells assessed as intracellular rhodamine-123 accumulation at 0.125 uM incubated in dark condition for 90 mins by flow cytometry relative to control. Type of series: cell-based. In outline: as §1
On the technique in general: A flow cytometer gives signals particle by particle.

Series [5] has the same target. The series can be described thus: Inhibition of P-gp mediated efflux in adriamycin-resistant human HepG2 cells assessed as intracellular rhodamine-123 accumulation at 2 uM incubated in dark condition for 90 mins by flow cytometry relative to control. Type of series: cell-based. Put shortly: as §1
In series [6] the test system is HepG2. The series can be described thus: Cytotoxicity against adriamycin-resistant human HepG2 cells assessed as inhibition of cell proliferation after 48 hrs by MTT assay. The following applies: HepG2, 48 h. It counts as functional, cell-based. Put shortly: as §2
The nature of series [7]: Cytotoxicity against HLF cells assessed as inhibition of cell proliferation after 48 hrs by MTT assay. Type of series: cell-based. The following applies: Homo sapiens. In outline: as §2
Series [8] deals with T1, ATP-dependent translocase ABCB1. The series can be described thus: Inhibition of P-gp mediated efflux in adriamycin-resistant human HepG2 cells assessed as intracellular rhodamine-123 accumulation at 1 uM incubated in dark condition for 90 mins by flow cytometry. It counts as cell-based. Put shortly:
as §1

Series [9] relates to HepG2. The series can be described thus: Multidrug resistance reversal activity in adriamycin-resistant human HepG2 cells xenografted in nude BALB/c mouse assessed as increase in mouse survival at 10 mg/kg, ip administered 2 hrs prior to ADR dosing at 5 mg/kg, ip on day 0/3/6 measured every day during compound dosing. It counts as functional, organism-based. In outline: (§3)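 Female BALB/c nude mice, 5 weeks old, implanted s.c. in the right flank with 1 × 10^7 HepG2/ADR cells. At about 60 mm3, randomized into groups of seven and dosed ip on days 0, 3, 6: compound 10 mg/kg given 2 h before ADR 5 mg/kg. Controls got saline with 0.5% DMSO and 5% Kolliphor HS 15. Tumor size and body weight measured daily; survival tracked. IR from mean tumor weights; Student's t test, P < 0.05.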

The subject of series [10] is HepG2. The series is described as follows: Multidrug resistance reversal activity in adriamycin-resistant human HepG2 cells xenografted in nude BALB/c mouse assessed as tumor growth inhibition at 10 mg/kg, ip administered 2 hrs prior to ADR dosing at 5 mg/kg, ip on day 0/3/6 measured every day during compound dosing. Type of series: functional. Put shortly:
as §3

T1 sequence (P08183 whole entry): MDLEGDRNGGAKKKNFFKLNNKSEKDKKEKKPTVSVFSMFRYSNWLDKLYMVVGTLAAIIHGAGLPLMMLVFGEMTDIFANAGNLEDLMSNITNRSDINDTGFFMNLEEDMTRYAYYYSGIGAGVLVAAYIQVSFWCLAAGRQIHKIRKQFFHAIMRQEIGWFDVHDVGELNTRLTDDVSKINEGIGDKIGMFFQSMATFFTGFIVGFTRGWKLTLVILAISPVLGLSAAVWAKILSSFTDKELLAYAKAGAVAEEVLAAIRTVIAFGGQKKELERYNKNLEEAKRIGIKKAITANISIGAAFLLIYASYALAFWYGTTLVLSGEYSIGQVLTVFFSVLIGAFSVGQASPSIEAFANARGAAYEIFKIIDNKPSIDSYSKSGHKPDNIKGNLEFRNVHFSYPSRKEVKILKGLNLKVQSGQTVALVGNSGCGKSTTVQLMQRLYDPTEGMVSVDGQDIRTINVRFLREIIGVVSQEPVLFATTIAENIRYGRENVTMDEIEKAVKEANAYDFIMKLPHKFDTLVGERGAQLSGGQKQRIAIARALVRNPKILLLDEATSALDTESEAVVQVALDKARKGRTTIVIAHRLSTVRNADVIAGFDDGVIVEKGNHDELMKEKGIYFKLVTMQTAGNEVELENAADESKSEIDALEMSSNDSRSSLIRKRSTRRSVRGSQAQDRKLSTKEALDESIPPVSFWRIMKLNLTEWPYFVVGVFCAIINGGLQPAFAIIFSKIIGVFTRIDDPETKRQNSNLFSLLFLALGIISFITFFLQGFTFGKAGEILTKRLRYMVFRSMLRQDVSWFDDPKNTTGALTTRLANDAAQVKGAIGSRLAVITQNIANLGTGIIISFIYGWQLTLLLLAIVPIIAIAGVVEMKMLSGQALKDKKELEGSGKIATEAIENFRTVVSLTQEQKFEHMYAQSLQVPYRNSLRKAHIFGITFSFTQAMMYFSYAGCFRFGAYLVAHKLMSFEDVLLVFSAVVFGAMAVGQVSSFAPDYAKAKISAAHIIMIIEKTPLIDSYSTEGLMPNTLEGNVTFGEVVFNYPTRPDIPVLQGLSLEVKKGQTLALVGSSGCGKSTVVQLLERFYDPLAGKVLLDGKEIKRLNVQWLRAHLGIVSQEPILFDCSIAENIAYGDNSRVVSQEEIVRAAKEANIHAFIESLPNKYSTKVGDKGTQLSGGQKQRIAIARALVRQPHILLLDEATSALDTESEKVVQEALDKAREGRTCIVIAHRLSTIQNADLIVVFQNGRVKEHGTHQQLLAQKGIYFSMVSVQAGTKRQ

With `COc1ccc(CCN(C)CCCC(C#N)(c2ccc(OC)c(OC)c2)C(C)C)cc1OC` (configuration not stated), in series [1], the k el at 100 µM was 0.000392 s⁻¹.

As to `COc1cc2c(cc1OC)CN(CCc1ccc(NC(=O)c3cc(OC)c(OC)cc3NC(=O)c3cnc4ccccc4c3)cc1)CC2`, the k el at 100 µM in series [1] is 5.5e-05 s⁻¹. Moreover, the INH entry in [2] is “Active”; in [8], “Not Active”. The negative-log IC50 (pIC50) in the series with NCI/ADR-RES was 4.88; with HepG2 [6], 4.43; in series [7], 4.78. The half-life at 100 µM in [3] was 3.5 h. Further, the FC in series [4] is reported as 1.04; in [5], 2.97.

Consider `C[C@]12CC[C@H]3[C@@H](CCC4=CC(=O)CC[C@@]43C)[C@@H]1CC[C@@H]2O` [TESTOSTERONE], for which, in series [1], the k el at 100 µM was 0.00444 s⁻¹.

For the compound `CC(=O)O[C@@H]1C[C@@H](OC(=O)c2ccccc2)/C(C)=C/[C@H]2[C@@H](OC(=O)c3ccccc3)[C@@H](C)[C@H](O)[C@]2(OC(C)=O)[C@H](O)[C@](C)(O)CCC1(C)C`, the k el at 100 µM in series [1] was 1.33e-05 s⁻¹. In addition, the INH entry in series [2] and in series [8] was “Active” each time. Besides, the pIC50 with NCI/ADR-RES is less than 3.82; in the series on HepG2 [6], less than 3.82; in series [7], less than 4.00. Also, the result with HepG2 [9] was Active. Further, in series [3], the half-life at 100 µM is 14.4 h. The FC in series [4] is 1.34; in series [5], 2.74. Also, the TGI in the series on HepG2 [10] came out at 62.89%.
